Data set [1] is described as follows: Half life in plasma (unknown origin) at pH 7.4 at 50 uM up to 180 mins by UPLC-MS/MS analysis. In kind it is ADME, cell-free. In a few lines: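 Compound at 50 μM incubated at 37 °C in prewarmed plasma buffered to pH 7.4 (70:30 plasma to buffer). Aliquots were taken at 0, 30, 60, 120 and 180 min and quenched in acetonitrile with donepezil internal standard. Samples were centrifuged and analysed by UPLC-MS/MS. The rate constant was fitted as exponential decay of the compound/internal standard peak-area ratio.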

In data set [2] the target is T1, Von Hippel-Lindau disease tumor suppressor/Elongin B/Elongin C (Homo sapiens) (UniProt P40337+Q15370+Q15369). As to the kind of experiment: Inhibition of VBC in human HeLa cells expressing HRE-luciferase reporter gene assessed as reduction in HIF transcriptional activity at 1 to 250 uM after 24 hrs by luciferase reporter gene assay. In kind it is cell-based. Background: A reporter such as luciferase makes a cellular process visible.
T1 sequence (P40337 whole entry, looked up): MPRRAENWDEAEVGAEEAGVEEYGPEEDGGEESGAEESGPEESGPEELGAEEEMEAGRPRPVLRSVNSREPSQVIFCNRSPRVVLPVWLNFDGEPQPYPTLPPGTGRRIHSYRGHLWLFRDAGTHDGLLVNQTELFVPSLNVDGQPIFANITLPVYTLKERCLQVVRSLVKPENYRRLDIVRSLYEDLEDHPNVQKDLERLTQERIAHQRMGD
T1 sequence (Q15369 whole entry, looked up): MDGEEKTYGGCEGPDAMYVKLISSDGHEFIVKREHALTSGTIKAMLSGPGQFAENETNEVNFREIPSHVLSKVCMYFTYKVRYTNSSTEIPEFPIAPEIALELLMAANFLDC
T1 sequence (Q15370 whole entry, looked up): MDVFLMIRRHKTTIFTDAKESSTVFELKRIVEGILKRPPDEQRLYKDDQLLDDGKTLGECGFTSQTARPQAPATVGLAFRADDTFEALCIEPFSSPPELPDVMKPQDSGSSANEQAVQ

Data set [3] in a line: Chromatographic hydrophobicity index, log D of the compound at pH 7.4 by HPLC analysis. In kind it is physicochemical. Conditions: buffer. In a few lines: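 DMSO stocks (10 mM) diluted to 0.25 mM in 50:50 acetonitrile:water. Run on C18 HPLC at 20 °C, 1 mL/min. Mobile phase 10 mM ammonium acetate pH 7.4 with an acetonitrile gradient. Retention times calibrated against a standard mix of eleven reference compounds, then converted to CHIlogD.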

For data set [4], the target named is T1, Von Hippel-Lindau disease tumor suppressor/Elongin B/Elongin C (Homo sapiens). As to the kind of experiment: Binding affinity to VBC (unknown origin) assessed as dissociation rate constant at 50 uM after 160 secs at 10 degC by surface plasmon resonance assay. The class given is protein-complex assay. In a few lines:
(§1)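 SPR on a Biacore T100 at 10 and 20 °C against VBC complex. Ligand stock 50 μM in DMSO, 2-fold serial dilutions in SPR buffer (20 mM HEPES, 150 mM NaCl, 1 mM DTT, 0.005% Tween P20, pH 7.0). Kd taken as koff/kon.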
(In general: SPR reads the build-up and loss of mass on a sensor chip optically.)

For data set [5] the target is unchanged. As to the kind of experiment: Binding affinity to VBC (unknown origin) assessed as dissociation rate constant at 50 uM after 160 secs at 20 degC by surface plasmon resonance assay. In kind it is protein-complex assay. In short, it runs like this: as §1
Data set [6] has as its system HeLa. Put plainly: Antiproliferative activity against human HeLa cells assessed as reduction in colony formation at 150 uM incubated for 24 hrs by crystal violet staining based assay. In kind it is cell-based. In short, it runs like this:
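HeLa cells, 500–2000 per well, seeded one day before exposure to 150 μM compound; 1% DMSO as vehicle control. Medium replaced after 24 h treatment, then grown a further week. Stained with 0.005% crystal violet in 25% methanol for 10 min at room temperature. Colonies counted on scanned plates.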

Data set [7] addresses T1, Von Hippel-Lindau disease tumor suppressor/Elongin B/Elongin C (Homo sapiens).
Data set [8] can be described thus: Intrinsic clearance in CD1 mouse liver microsomes at 0.5 uM up to 30 mins by UPLC-MS/MS analysis. In kind it is ADME, microsome. Conditions: 0.5 h. In a few lines:
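Compound at 0.5 μM with female CD1 mouse liver microsomes (0.5 mg/mL) in 50 mM potassium phosphate pH 7.4, started with excess NADPH. Samples quenched in acetonitrile at 0, 3, 6, 9, 15 and 30 min; UPLC-MS/MS against internal standard. Decay rate constant converted to CLi assuming 52.5 mg microsomal protein/g liver. Verapamil as assay control.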
(In general: Liver microsomes are a subcellular fraction often used to study metabolism.)

In data set [9] the target is T1, Von Hippel-Lindau disease tumor suppressor/Elongin B/Elongin C (Homo sapiens). Put plainly: Inhibition of VBC in human HeLa cells assessed as HIF-1alpha stabilization by measuring HIF-1alpha protein levels at 50 uM after 2 hrs by Western blot analysis. The class given is cell-based. More on the design: scale not given: the % may be the effect or the level left. In a few lines: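 HeLa (ATCC) grown in DMEM with 10% FBS, L-glutamine and penicillin/streptomycin at 37 °C; mycoplasma-tested. Treated 2 h in fresh medium, 1% DMSO as vehicle control. Lysed in RIPA buffer with protease inhibitors, SDS-PAGE, nitrocellulose blot. Anti-HIF-1α probed with β-actin as loading control, IRDye 800CW secondary for detection. Levels normalized to a reference VHL inhibitor.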

For data set [10], the system named is HeLa. Put plainly: Antiproliferative activity against human HeLa cells assessed as reduction in cell proliferation at 150 uM incubated for 24 to 72 hrs by haemocytometry. In kind it is cell-based.
Data set [11] can be described thus: Passive permeability of the compound in pH 7.4 PBS at 10 uM after 5 hrs by UPLC-MS/MS method based PAMPA. The class given is ADME. Conditions: pH 7.4, 5 h. In short, it runs like this: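 Precoated PAMPA plate with lipid–oil–lipid trilayer filter. Compound at 10 μM in PBS pH 7.4 (≤5% DMSO) in the donor well, PBS in the acceptor well. Held 5 h at room temperature; both compartments quantified by UPLC-MS/MS. Pe calculated from peak areas; data accepted only if recovery exceeded 70%. Propranolol as control.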

Data set [12] deals with T1, Von Hippel-Lindau disease tumor suppressor/Elongin B/Elongin C (Homo sapiens). This is another data set of the same source.
Data set [13] has the same target. Put plainly: Binding affinity to VBC (unknown origin) assessed as association rate constant at 50 uM after 60 secs at 10 degC by surface plasmon resonance assay. In kind it is protein-complex assay. In short, it runs like this: as §1

The text below walks through data of ChEMBL document CHEMBL4219039, “Group-Based Optimization of Potent and Cell-Active Inhibitors of the von Hippel-Lindau (VHL) E3 Ubiquitin Ligase: Structure-Activity Relationships Leading to the Chemical Probe …” (J Med Chem, 2018).

SMILES strings stand for the structures. Calls of active or inactive are those of the source. The calls are words filed in the database; no cut-off is given here. Where only a bound is given, the exact number is not on record here.

Broadly, the half-life is the time in which the quantity being followed falls by half. In general, chromatographic logD refers to lipophilicity estimated from chromatographic retention. `Cc1ncsc1-c1ccc(CNC(=O)[C@@H]2C[C@@H](O)CN2C(=O)[C@@H](NC(=O)C2(F)CC2)C(C)(C)C)cc1`: in [1], the half-life at 50 µM is greater than 3 h. Further, the inhibition result in data set [2] was “Active”. In data set [3], the chromatographic logD amounted to 1.63. In addition, the K in data set [4] was found to be 0.058 s⁻¹; in data set [5] it was 0.098 s⁻¹; in data set [13], 2.4 ×10⁶ /M/s. For the same compound, the Activity result was “Toxic” in the data set on HeLa [6], 175% in data set [9] and “Toxic” in the data set on HeLa [10]. The T1/2 in [7] is 11.9 s; in data set [12], 7.07 s. For the same compound, the “intrinsic clearance (CLint)” value in data set [8] came out at 2.9 mL/min/g. The compound also gave a permeability in data set [11] of 2.71 ×10⁻⁶ cm/s.
